Experiment [1] relates to Streptococcus pyogenes. As to the kind of experiment: Decrease in Ska protein production in drug-resistant Streptococcus pyogenes D2TY isogenic delta covS mutant in BHI-YE supplemented medium at 1 ug/ml by Western blot analysis. In kind it is functional, organism-based. Put shortly: (§1)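 Strain D2TY or its covS knockout, grown from −80°C stock at 37°C without agitation in 5 ml BHI-YE (0.3% yeast extract) containing protease inhibitor E-64, with or without 1 μg/ml CLI. Supernatant proteins run on SDS-PAGE and blotted to PVDF. Rabbit anti-Slo, anti-Nga or anti-Ska (1:2,000) applied for 16 h at room temperature. HRP goat anti-rabbit IgG (1:2,000) used as secondary. Triplicate assays from at least two independent cultures.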
For orientation: Immunoblotting shows a protein as a band on a membrane.

Experiment [2] concerns Streptococcus pyogenes. As to the kind of experiment: Induction of covR mRNA expression in drug-resistant Streptococcus pyogenes D2TY delta covS mutant at 1 ug/ml by Northern blot analysis. In kind it is functional, organism-based. Put shortly:
(§2)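 Cells grown static at 37°C in 5 ml BHI-YE, with 1 μg/ml CLI or none added at inoculation, and harvested at OD660 ≈0.8 (late log). Total RNA was DNase-treated. About 1 μg was run on 1% agarose with 1.1 M formaldehyde and blotted to nylon. Probes were 32P-labeled nga, slo, ska, covS or covR DNA, quantified by autoradiography/bioimaging. Triplicate assays from at least two independent cultures.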

In experiment [3] the test system is Streptococcus pyogenes. Nature of the experiment: Decrease in slo mRNA expression in drug-resistant Streptococcus pyogenes D2TY isogenic delta covS mutant in BHI-YE supplemented medium at 1 ug/ml by Northern blot analysis. In kind it is functional, organism-based. Summed up: as §2
The subject of experiment [4] is Streptococcus pyogenes. As to the kind of experiment: Induction of Slo protein production in drug-resistant Streptococcus pyogenes D2TY at 1 ug/ml by Western blot analysis. In kind it is functional, organism-based. Summed up: as §1
Experiment [5] has as its system Streptococcus pyogenes. As to the kind of experiment: Decrease in Slo protein production in drug-resistant Streptococcus pyogenes D2TY isogenic delta covS mutant in BHI-YE supplemented medium at 1 ug/ml by Western blot analysis. Type of experiment: functional, organism-based. Put shortly: as §1
Experiment [6] has as its system Streptococcus pyogenes. Nature of the experiment: Induction of two-component sensor kinase CovS expression in drug-resistant Streptococcus pyogenes D2TY delta covS mutant at 1 ug/ml by Northern blot analysis. In kind it is functional, organism-based. Put shortly: as §2
The test system of experiment [7] is Streptococcus pyogenes. Nature of the experiment: Induction of slo mRNA expression in drug-resistant Streptococcus pyogenes D2TY at 1 ug/ml by Northern blot analysis. In kind it is functional, organism-based. Summed up:
as §2

The test system of experiment [8] is Streptococcus pyogenes. Nature of the experiment: Induction of covS mRNA expression in drug-resistant Streptococcus pyogenes D2TY in BHI-YE supplemented medium at 1 ug/ml by Northern blot analysis. Type of experiment: functional, organism-based. Summed up: as §2
For experiment [9], the system named is Streptococcus pyogenes. As to the kind of experiment: Decrease in Nga protein production in drug-resistant Streptococcus pyogenes D2TY isogenic delta covS mutant in BHI-YE supplemented medium at 1 ug/ml by Western blot analysis. In kind it is functional, organism-based. Summed up: as §1
In experiment [10] the test system is Streptococcus pyogenes. Nature of the experiment: Induction of ska mRNA expression in drug-resistant Streptococcus pyogenes D2TY at 1 ug/ml by Northern blot analysis. Type of experiment: functional, organism-based. Put shortly: as §2
In experiment [11] the test system is Streptococcus pyogenes. As to the kind of experiment: Induction of covS mRNA expression in drug-resistant Streptococcus pyogenes D2TY delta covS mutant at 1 ug/ml by Northern blot analysis. In kind it is functional, organism-based. Summed up:
as §2

Experiment [12] relates to Streptococcus pyogenes. Nature of the experiment: Induction of Nga protein production in drug-resistant Streptococcus pyogenes D2TY at 1 ug/ml by Western blot analysis. Type of experiment: functional, organism-based. Put shortly: as §1
Experiment [13] deals with Streptococcus pyogenes. Nature of the experiment: Decrease in ska mRNA expression in drug-resistant Streptococcus pyogenes D2TY isogenic delta covS mutant in BHI-YE supplemented medium at 1 ug/ml by Northern blot analysis. In kind it is functional, organism-based. Put shortly:
as §2

The test system of experiment [14] is Streptococcus pyogenes. Nature of the experiment: Induction of nga mRNA expression in drug-resistant Streptococcus pyogenes D2TY at 1 ug/ml by Northern blot analysis. Type of experiment: functional, organism-based. Summed up: as §2
Experiment [15] deals with Streptococcus pyogenes. Nature of the experiment: Decrease in nga mRNA expression in drug-resistant Streptococcus pyogenes D2TY isogenic delta covS mutant in BHI-YE supplemented medium at 1 ug/ml by Northern blot analysis. Type of experiment: functional, organism-based. Summed up: as §2
Experiment [16] relates to Streptococcus pyogenes. Nature of the experiment: Induction of Ska protein production in drug-resistant Streptococcus pyogenes D2TY at 1 ug/ml by Western blot analysis. Type of experiment: functional, organism-based. Put shortly: as §1
In experiment [17] the test system is Streptococcus pyogenes. As to the kind of experiment: Antibacterial activity against Streptococcus pyogenes D2TY. In kind it is functional. Put shortly: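 MICs of clindamycin hydrochloride determined for S. pyogenes M1 strain D2TY (STSS clinical isolate) by broth microdilution and by Etest, following CLSI guidelines. Bacteria grown at 37°C without agitation in brain heart infusion broth with 0.3% yeast extract. Resistance breakpoint taken as MIC above 1 μg/ml.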

The source made the active and inactive calls. No cut-off for these calls is given here.

The values below come from ChEMBL document CHEMBL1212739, “Clindamycin-induced CovS-mediated regulation of the production of virulent exoproteins streptolysin O, NAD glycohydrolase, and streptokinase in Streptococcus pyogenes” (2010).

`CCC[C@@H]1C[C@@H](C(=O)N[C@@H]([C@H]2O[C@H](SC)[C@H](O)[C@@H](O)[C@H]2O)[C@H](C)Cl)N(C)C1.Cl` [CLINDAMYCIN HYDROCHLORIDE]: the outcome in the experiment on Streptococcus pyogenes [1], with Streptococcus pyogenes [3], in the experiment with Streptococcus pyogenes [4], in the experiment with Streptococcus pyogenes [5], in the experiment on Streptococcus pyogenes [7] and in the experiment with Streptococcus pyogenes [8] was Active. Besides, the result with Streptococcus pyogenes [9], with Streptococcus pyogenes [10], in the experiment with Streptococcus pyogenes [12], in the experiment on Streptococcus pyogenes [13], in the experiment with Streptococcus pyogenes [14] and in the experiment with Streptococcus pyogenes [15] was Active. Also, the outcome with Streptococcus pyogenes [16] was Active. Also, the outcome in the experiment with Streptococcus pyogenes [2], in the experiment with Streptococcus pyogenes [6] and in the experiment with Streptococcus pyogenes [11] was inactive. The MIC – broadly, the least concentration at which growth counts as inhibited – in the experiment on Streptococcus pyogenes [17] is 256 µg/mL.
